# Measurements: ChEMBL document CHEMBL1158348, “Aroylpropionic acid based 2,5-disubstituted-1,3,4-oxadiazoles: synthesis and their anti-inflammatory and analgesic activities” (Eur J Med Chem, 2009)
# How the values were obtained:
# Rattus norvegicus [1] = assay: Antiinflammatory activity in po dosed Wistar rat assessed as inhibition of carrageenan-induced paw odema at dose equivalent to 20 mg/kg of ibuprofen pretreated 30 mins pre-carrageenan challenge measured after 3 hrs; type: functional
# Method in brief: (§1)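 Rats 150–200 g, groups of six. Drug given orally as a suspension in 0.5% w/v aqueous sodium CMC; control group untreated. 30 min later, 0.1 mL of 1% carrageenan injected sub-plantar into the left hind paw. Paw volume measured by plethysmometer before treatment (V0) and at intervals (Vt). Inhibition computed from (Vt−V0) of treated vs control. Values are mean ± S.E.M.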
# Gastric mucosa [2] = assay: Inhibition of lipid peroxidation assessed as malondialdehyde level per 100 mg of gastric mucosa isolated from po dosed Wistar rat treated dose equivalent to 60 mg/kg equivalent to ibuprofen by UV spectrophotometry; type: functional
# Method in brief: (§2)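 Rats 150–200 g, groups of six, fasted 8 h, then given a single oral dose and killed 17 h later with food and water available. Gastric mucosa scraped, 100 mg homogenised in ice-cold 1.15% KCl. SDS, pH 3.5 acetate buffer and 0.8% TBA added, heated at 95 °C for 60 min. Extracted with n-butanol/pyridine 15:1, A532 read; MDA in nmol/100 mg tissue.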
# Rattus norvegicus [3] = assay: Antiinflammatory activity in po dosed Wistar rat assessed as inhibition of carrageenan-induced paw odema at dose equivalent to 20 mg/kg of ibuprofen pretreated 30 mins pre-carrageenan challenge measured after 2 hrs; type: functional; method in brief: as §1
# Mus musculus [4] = assay: Analgesic activity in po dosed Swiss albino mouse assessed as inhibition of acetic acid-induced writhing response at dose equivalent to 20 mg/kg of ibuprofen pretreated 3 hrs before acetic acid challenge; type: functional; design: scale not given: the % may be the effect or the level left
# Method in brief: (§3)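 Mice 25–30 g of either sex, groups of six. Drug given orally as a suspension in 0.5% w/v aqueous sodium CMC, 3 h before 1% v/v acetic acid i.p. at 1 mL per 100 g body weight. Writhings counted over 10 min. Protection (%) = 100 − (test/control writhings × 100). Values are mean ± S.E.M., with ANOVA then t-test.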
# Rattus norvegicus [5] = assay: Gastrointestinal toxicity in po dosed Wistar rat assessed ulcer index at dose equivalent to 60 mg/kg of ibuprofen after 17 hrs; type: organism-based; design: dose 60 mg/kg, route oral; conditions: in vivo
# Method in brief: (§4)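 Wistar rats (150–200 g), groups of six, fasted 8 h, then given a single oral dose (60 mg kg-1 ibuprofen or molar equivalent of test compound; control received vehicle only). Sacrificed 17 h later with food and water available. Gastric mucosa examined under 4× binocular magnifier, scored 0–4 by lesion/ulcer number and size. Severity index = treated group mean score minus control mean score.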
# Rattus norvegicus [6] = assay: Antiinflammatory activity in Wistar rat assessed as inhibition of carrageenan-induced paw odema at 20 mg/kg, po pretreated 30 mins pre-carrageenan challenge measured after 8 hrs; type: functional; method in brief: as §1
# Rattus norvegicus [7] = assay: Antiinflammatory activity in Wistar rat assessed as inhibition of carrageenan-induced paw odema at 20 mg/kg, po pretreated 30 mins pre-carrageenan challenge measured after 3 hrs; type: functional; method in brief: as §1
# Mus musculus [8] = assay: Analgesic activity in Swiss albino mouse assessed as inhibition of acetic acid-induced writhing response at 20 mg/kg, po pretreated 3 hrs before acetic acid challenge; type: functional; design: scale not given: the % may be the effect or the level left; method in brief: as §3
# Rattus norvegicus [9] = assay: Antiinflammatory activity in Wistar rat assessed as inhibition of carrageenan-induced paw odema at 20 mg/kg, po pretreated 30 mins pre-carrageenan challenge measured after 2 hrs; type: functional; method in brief: as §1
# Rattus norvegicus [10] = assay: Gastrointestinal toxicity in Wistar rat assessed ulcer index at 60 mg/kg, po after 17 hrs; type: organism-based; design: dose 60 mg/kg, route oral; conditions: in vivo; method in brief: as §4
# Rattus norvegicus [11] = assay: Antiinflammatory activity in Wistar rat assessed as inhibition of carrageenan-induced paw odema at 20 mg/kg, po pretreated 30 mins pre-carrageenan challenge measured after 4 hrs; type: functional; method in brief: as §1
# Gastric mucosa [12] = assay: Inhibition of lipid peroxidation assessed as malondialdehyde level per 100 mg of gastric mucosa isolated from Wistar rat treated 60 mg/kg, po by UV spectrophotometry; type: functional; method in brief: as §2
SMILES,inhibition in vivo (Rattus norvegicus [1]) [%],Activity (Gastric mucosa [2]) [nmol],inhibition in vivo (Rattus norvegicus [3]) [%],Activity (Mus musculus [4]) [%],UI (Rattus norvegicus [5]),further results
Cc1ccc(C(=O)CCc2nnc(-c3ccc(Cl)cc3)o2)cc1,81.5,4.25,62.7,58.89,0.98,
Cc1ccc(C(=O)CCc2nnc(-c3ccc([N+](=O)[O-])cc3)o2)cc1,60.5,3.95,52,53.43,0.95,
Cc1ccc(C(=O)CCc2nnc(COc3ccccc3)o2)cc1,42,,25.3,,,
Cc1ccc(C(=O)CCc2nnc(Cc3ccccc3)o2)c(C)c1,50,,25.3,,,
O=C(CCc1nnc(-c2ccccc2Cl)o1)c1ccccc1,35.8,,26.9,,,
O=C(CCc1nnc(-c2ccc([N+](=O)[O-])cc2)o1)c1ccccc1,62.7,4.95,40.9,58.2,0.98,
COc1ccc(-c2nnc(CCC(=O)c3ccc(C)cc3C)o2)cc1,88.9,3.79,62.7,66.25,0.65,
Cc1ccc(C(=O)CCc2nnc(Cc3ccccc3)o2)cc1,51.9,,24.7,,,
Cc1ccc(C(=O)CCc2nnc(-c3ccccc3Cl)o2)cc1,57.3,,36.2,,,
Cc1ccc(C(=O)CCc2nnc(COc3ccccc3)o2)c(C)c1,45.7,,27.6,,,
Cc1ccc(C(=O)CCc2nnc(-c3ccc([N+](=O)[O-])cc3)o2)c(C)c1,69.1,4.42,40,47.2,0.87,
Cc1ccc(C(=O)CCc2nnc(-c3ccccc3)o2)c(C)c1,58,,36,,,
O=C(CCc1nnc(COc2ccc3ccccc3c2)o1)c1ccccc1,51,,29.8,,,
Cc1ccc(C(=O)CCc2nnc(-c3ccccc3Cl)o2)c(C)c1,60.5,4.15,33.5,56.8,0.89,
COc1ccc(-c2nnc(CCC(=O)c3ccc(C)cc3)o2)cc1OC,72.6,3.85,53.3,62.39,0.87,
COc1ccc(-c2nnc(CCC(=O)c3ccc(C)cc3C)o2)cc1OC,75.3,5.12,58.7,56.1,1.12,
Cc1ccc(C(=O)CCc2nnc(COc3cccc4ccccc34)o2)cc1,37,,24,,,
COc1ccc(-c2nnc(CCC(=O)c3ccc(C)cc3)o2)cc1,89.5,3.15,69.3,69.8,0.7,
O=C(CCc1nnc(-c2ccccc2)o1)c1ccccc1,29.4,,18.7,,,
O=C(CCc1nnc(-c2ccc(Cl)cc2)o1)c1ccccc1,81.5,5.32,42,63,1.12,
Cc1ccc(C(=O)CCc2nnc(COc3ccc4ccccc4c3)o2)cc1,49.4,,24.7,,,
Cc1ccc(C(=O)CCc2nnc(-c3ccc(Cl)cc3)o2)c(C)c1,72.6,3.26,53.3,60.42,0.71,
Cc1ccc(C(=O)CCc2nnc(-c3ccccc3)o2)cc1,49.3,,33.3,,,
CC(C)Cc1ccc(C(C)C(=O)O)cc1 (stereo unspecified) [IBUPROFEN],,,,,,inhibition in vivo at 20 mg/kg (Rattus norvegicus [6]): 46.7%; inhibition in vivo at 20 mg/kg (Rattus norvegicus [7]): 90.1%; Activity (Mus musculus [8]): 72.5%; inhibition in vivo at 20 mg/kg (Rattus norvegicus [9]): 80.9%; UI (Rattus norvegicus [10]): 1.95; inhibition in vivo at 20 mg/kg (Rattus norvegicus [11]): 65.5%; Activity (Gastric mucosa [12]): 7.51 nmol
